From ChEMBL document CHEMBL4513216, “Probing the Open Global Health Chemical Diversity Library for Multistage-Active Starting Points for Next-Generation Antimalarials” (ACS Infect Dis, 2020)

Experiment: Toxicity liver stage against HepG2, at 10uM
Assay type: cell-based
Design: test concentration 10 uM, cell line HepG2-A16-CD81EGFP
Settings: human, HepG2-A16-CD81EGFP cells; read-out: INHIBITION
In short: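 Uninfected HepG2-A16-CD81EGFP cells, 3 × 10^3 per well, 1536-well, plated on prespotted compound at 10 μM final, parasite-free screening media added to match infected plates; puromycin 10 μM positive, DMSO 0.5% negative; run in parallel with 48 h PbLuc assay at 37 °C, 5% CO2; viability by CellTiter-Glo luminescence, normalized to controls.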

SMILES	cytotoxicity at 10 µM [%]
COc1ccc(-c2cc(C3CCN(C(C)=O)CC3)ccn2)cc1	-5.05
O=C(CN1CCOc2ccccc2C1)N1Cc2cnn(CCO)c2C1	-3.24
COc1ccccc1C(=O)N1CCN(CCc2scnc2C)CC1	1.79
O=C(c1ccncc1)N1CC[C@@H]2CN(C3CCOCC3)CCO[C@@H]2C1	-110
Cc1cc(N2CCC(N(C)C(=O)c3ccccc3F)CC2)nc(C)n1	25.5
CCOc1ccc(C(=O)CC(SC2CCCCC2)C(=O)O)cc1 (stereo not given)	6.73
Cc1ccccc1C(=O)NCc1ccc(N2CCNC(=O)C2)c(F)c1	-13.8
CCC(=O)Nc1cc(Br)cnc1OCC(F)(F)F	-1.24
CCc1nnc(SC2CCN(c3ccccc3F)C2=O)n1C (stereo not given)	1.77
CCCC(=O)N1CCC(C(=O)NCCNc2ncccn2)CC1	-20
CCC(O)CN1CCN(C(=O)Cc2ccccc2Cl)CC1 (stereo not given)	-7.98
COc1cc(C)c(CN2CCC3(CC2)C(C(=O)O)CC(=O)N3C)cc1C (stereo not given)	-8.58
Cc1ccccc1-c1cc(CC2(C(=O)O)CCOCC2)on1	-14.1
Cc1ccccc1CN(C)C(=O)CN1CCCCC1Cn1cncn1 (stereo not given)	8.44
CC(C)c1cc(=O)[nH]c(C(C)(C)N)n1	-1.05
O=C(NCCc1ccccn1)N1CCOC(c2ccccc2Cl)C1 (stereo not given)	-7.75
Cc1cc(NC(=O)Cn2ccccc2=O)n(C)n1	-7.32
COc1cccc(-c2n[nH]c3c2CN(C(=O)c2cc(C)n(C)n2)CC3)c1	-0.159
O=C(CN1CC(c2nc(-c3cccs3)no2)C1)NCC1CCCO1 (stereo not given)	-1.47
COC(CNC(=O)C1CCCC1)c1ccc(C)s1 (stereo not given)	4.45
CCOC(=O)c1ccc(NC(=O)Cn2cc(I)cn2)cc1	2.96
CC(C)Cc1noc(CN2CCN(c3nccs3)CC2)n1	0.607

SMILES	cytotoxicity at 10 µM [%]
CC(C)c1nc(C2CCCN(c3nccc(N4CCCC4)n3)C2)no1 (stereo not given)	27.6
CS(=O)(=O)N1CCCC12CCCN(S(=O)(=O)c1ccc(F)c(F)c1)C2 (stereo not given)	1.46
O=C1CC[C@H]2CN(Cc3cccnc3)CC[C@H]2N1CCc1c[nH]cn1	-1.36
Cc1cc(C)nc(Nc2nccnc2C2CCCN(C(CO)CO)C2)n1 (stereo not given)	0.216
O=C(c1ccc(-n2cncn2)cc1)N1CCN(c2cnccn2)CC1	2.45
CCSc1ncccc1C(=O)NCc1ccc(N(C)C)cc1	4.36
Fc1ccc(-c2n[nH]cc2-c2ccnc(NCCN3CCCC3)n2)cc1	9.05
Cc1nc(N2CCCC2)nc2c1CN(C(=O)N(C)C)CC2	4.29
COc1ncccc1CN1C[C@@H]2C[C@@H](C(=O)NCC3CC3)N(C)[C@@H]2C1	1.2
CNS(=O)(=O)CC(=O)N(Cc1ccsc1)c1ccccc1	-2.4
O=C1CSC(c2ccc(Cl)cc2Cl)c2c(n(C3CCOCC3)[nH]c2=O)N1 (stereo not given)	-7.92
CC[C@@H](CO)Nc1cc(-c2cn[nH]c2)ncn1	-4.78
Cn1ccnc1CN1CCC(CCC(=O)Nc2ccccc2Cl)CC1	-3.73
Cc1cnn(CC2CCCN2C(=O)c2csc(C(C)C)n2)c1 (stereo not given)	4.89
CCc1ccc(C(=O)N2CCCC(CNS(C)(=O)=O)C2)o1 (stereo not given)	-19.7
CS(=O)(=O)Nc1ccc(-n2c(CCCO)nc3ccccc32)cn1	-3.14
COc1cccc(N2CC3(CCN(c4ccncn4)C3)CC2=O)c1 (stereo not given)	8.61
CC(C)Cc1ncc(CNc2cnccc2CO)s1	-6.53
CCN(CC(=O)NC(C)C)S(=O)(=O)N1CCCCC1C (stereo not given)	-1.14
Cc1cc(C)n(CC(C)CNC(=O)NCc2csc(C)n2)n1 (stereo not given)	11
Cc1cccc(C)c1OC1CN(Cc2cnc(-c3ccco3)nc2)C1	6.17
C[C@@H]1CN(C(=O)CCN2CCCC2)CC[C@@]1(O)C1CCOCC1	-5.15

SMILES	cytotoxicity at 10 µM [%]
CCS(=O)(=O)CCNC(=O)NC(C)c1ccc(C)s1 (stereo not given)	-8.64
CCOC(=O)N1CCN(C(=O)Cc2c(C)nc(C)[nH]c2=O)CC1	-6.31
CCN(CC)CCCC(C)NC(=O)c1ccccc1-n1cccn1 (stereo not given)	15.9
O=C1CNc2ncnc(N3CCN(c4ccccc4F)CC3)c2N1	7.69
CCOc1ccc(C(=O)Nc2c(C)nc3cccc(C)n3c2=O)cc1	8.99
Cc1cnc(C(=O)N2Cc3ccccc3OC3(CCOCC3)C2)cn1	-1.54
Cn1ccnc1SCCNc1nccc(C(F)(F)F)n1	-51
CN(C)C(=O)NC[C@@H]1OC[C@H]2CN(Cc3cccc(F)c3)CC[C@H]21	4.93
Cc1csc(C(Cc2ccsc2)NC(=O)c2cc(=O)n(C)c(=O)n2C)n1 (stereo not given)	-12.3
CCC(NC(=O)c1cccc(N2CCCC2=O)c1)c1ccc(OC)cc1 (stereo not given)	-62.3
CC(C)CCN1Cc2c(C(=O)O)ncn2-c2ccccc2S1(=O)=O	6.72
Cc1cc(C(=O)Nc2ccc3c(ccn3CCN3CCOCC3)c2)on1	4.29
COCCN(Cc1cnn(C)c1)Cc1ccc(C)o1	-0.0972
N#CC1CCCN(c2nc(-c3ccccc3)nc3c2CCNCC3)C1 (stereo not given)	-0.468
Cc1nc(S(=O)(=O)CCn2cccn2)n(C2CCCC2)c1C	-0.829
CCc1nc(C)c(C(=O)N(C)Cc2cnn(-c3cccc(OC)c3)c2)s1	11.7
COC(=O)c1ccc(F)c(Cn2nc(C)cc2C)c1	4.11
O=C(CN1CCN(C(=O)c2cccc(-c3ccoc3)c2)CC1)C1CC1	0.504
C[C@H]1C[C@H]2CN(C(=O)CCOc3ccccc3)CC[C@H]2O1	-69.3
CCOc1ccc(CN2C(=O)CC(C)(C(C)C)C2=O)nc1 (stereo not given)	-5.51
Cc1ccc2c(c1)OC(C)CN2C(=O)c1c[nH]c(C)cc1=O (stereo not given)	2.36
O=C(Cc1ccccc1)N1Cc2nccn2CC(CN2CCCC2)C1 (stereo not given)	-101

SMILES	cytotoxicity at 10 µM [%]
Cc1csc(C2CCCN(C(=O)c3cnc[nH]3)C2)n1 (stereo not given)	-10.7
Cc1ccc(C(=O)N2CC[C@@]3(C[C@@H](NS(C)(=O)=O)CCO3)C2)s1	-73.9
Cc1ncccc1NC(=O)[C@@H]1CC[C@@H]2[C@@H](CCN2Cc2cnn(C)c2)O1	-0.335
Cc1nccc(-c2cccc(NCC(=O)NCC(=O)N3CCCC3)c2)n1	-9.18
Cc1nnc(NC(=O)c2c3c(nn2C2CCS(=O)(=O)C2)CCC3)s1 (stereo not given)	-14.2
CC(=O)Nc1nc(C(=O)N2CCCC(n3ccnc3)C2)cs1 (stereo not given)	-3.44
Cn1c(CN2CCOCC2)nnc1C1CCCN(C(=O)CCC2CC2)C1 (stereo not given)	6.72
Cc1cc(NC2CCN(c3ccccc3)C2)n2ncnc2n1 (stereo not given)	14.7
Cc1cnn(CC2CCCN2C(=O)Cc2c(C)nc(C)[nH]c2=O)c1 (stereo not given)	-3.63
Cc1cccc(CNC(=O)CC2CCN(S(C)(=O)=O)CC2)n1	-1.57
Cn1ncc2c1NC(=O)CC2c1ccccc1Br (stereo not given)	49
COC(=O)CC1CN(Cc2c(Cl)ccc3cccnc23)CCO1 (stereo not given)	8.36
CCC(CNC(=O)c1cncc(Br)c1)N1CCc2ccccc2C1 (stereo not given)	13.4
CCc1cnc(N)nc1N1CCCC2(CCOCC2)C1	-135
O=C(NC[C@]1(O)CN(Cc2ccccc2F)C[C@H]1O)c1cscn1	-12
CN(Cc1c(Cl)ccc2cccnc12)CC(C)(CO)CO	7.6
NC(=O)C1CCN(C(=O)NC2CCc3cc(F)ccc32)CC1 (stereo not given)	2.52
CN(C)[C@@H]1CN(Cc2ccccn2)C[C@H]1c1cn(C)c2ccccc12	-0.73
O=c1cc2c(nn1CN1CCN(c3cccc(Cl)c3)CC1)CCC2	-3.19
Cc1ccc(CN2CC3(CCN(S(=O)(=O)c4ccccc4)C3)C2)o1	-2.3
CN(C)c1cc(C2CCCN2C(=O)c2ccc(=O)n(C)c2)ccn1 (stereo not given)	-23.9
CCn1nc(C)c2ncnc(N(C)Cc3ccco3)c21	8.88

SMILES	cytotoxicity at 10 µM [%]
CCc1cc(NCc2cc(CC(C)C)on2)n2nccc2n1	3.59
Cc1nc(C)n(CCC(=O)NCC2CCCOC2)n1 (stereo not given)	4.3
CCCN(CCC)c1nc(N)nc(-c2cc(Cl)ccc2OC)n1	7.43
CCc1noc(CN2CCCN(C(N)=O)CC2)n1	-4.12
CC(=O)N1CCC(c2nc3ccc(-c4ccnn4C)cn3n2)CC1	6.84
Cc1nc(N(C)C)nc(NCCc2ccccn2)c1C	4.59
Cc1csc(C(C#N)C(=O)Nc2ccccc2)n1 (stereo not given)	12.6
COCC(=O)N1C[C@@H]2CCCO[C@@H]2[C@H](N(C)Cc2ccco2)C1	-0.704
CC(NC(=O)c1ccc(F)cc1F)c1cnn(C)c1 (stereo not given)	3.68
CCN1CC(C(=O)NC(C)(C)C)CC1=O (stereo not given)	-2.91
Cc1cc2c(cc1NC(N)=O)OCO2	3.13
c1nc2c(c(N3CCOCC3)n1)CCNCC2	-2.36
CNc1nc(CNC(=O)Nc2cccc(OC)c2)cs1	-3.28
Cc1ccc(S(=O)(=O)N2C[C@H]3C[C@H](NC(=O)c4cnn(C)c4)[C@H]3C2)cc1	76.4
COCCc1noc(CN2CCCC2c2noc(C)n2)n1 (stereo not given)	4.73
Cc1ncnc(N2CCN(C(=O)C3CC4(CCNCC4)CN3)CC2)c1C (stereo not given)	-14.7
CC(=O)c1cccc(S(=O)(=O)N2CCC(c3noc(C)n3)CC2)c1	7.85
O=C1CO[C@H]2CN(C3CCOCC3)C[C@H]2N1Cc1ccc(F)cc1	-6.35
O=C(NCC(=O)N1CCCC1Cc1cccc(F)c1)c1ccccn1 (stereo not given)	-8.51
CC(NC(=O)NCCCN(C)S(C)(=O)=O)c1ccc(C#N)cc1 (stereo not given)	-5.77
COC(=O)CNC(=O)c1nc(Br)sc1C(C)C	-172
COCCNS(=O)(=O)c1ccc(Cl)c(C(=O)N(C)Cc2ccsc2)c1	-1.39
